These results are taken from ChEMBL document CHEMBL2321813, “Discovery of allosteric modulators of factor XIa by targeting hydrophobic domains adjacent to its heparin-binding site” (J Med Chem, 2013).

Assay [1] has as its target T1, Coagulation factor XI (Homo sapiens, UniProt P03951). The experiment in a line: Inhibition of human factor 11a using S2366 as substrate assessed as residual protease activity after 10 mins by spectrophotometry. The method, boiled down:
(§1)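 FXIa at 0.765 nM (final) preincubated 10 min at 37 °C with compound (12 serial dilutions) in 50 mM Tris-HCl pH 7.4, 150 mM NaCl, 0.1% PEG8000, 0.02% Tween80. S2366 (345 μM final) then added. Initial rate read at 405 nm. Fractional residual activity fit to a logistic equation for IC50, Hill slope and ΔY.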

In assay [2] the target is T1, Coagulation factor XI. The experiment in a line: Inhibition of human factor 11a using S2366 as substrate after 10 mins by spectrophotometry. A digest of the protocol:
as §1

Assay [3] has as its target T1, Coagulation factor XI. The experiment in a line: Binding affinity to human factor 11a-DEGR by spectrofluorometry. The method, boiled down: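 Fluorescence titration of active-site dansylated FXIa (FXIa-DEGR, 250 nM) with aliquots of sulfated QAO in 50 mM Tris-HCl pH 7.4, 150 mM NaCl, 0.1% PEG8000 at 37 °C. Emission monitored at 547 nm (λex 345 nm). Change in fluorescence fit to the Hill equation to give apparent KD.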

In the next assay the test system is Plasma. The experiment in a line: Anticoagulant activity in human plasma assessed as concentration required to double activated partial thromboplastin time. In kind it is functional. A digest of the protocol: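 Citrated pooled normal human plasma. APTT: 10 μL compound mixed with 90 μL plasma and 100 μL prewarmed APTT reagent (0.2% ellagic acid), incubated 4 min at 37 °C, then clotting started with 100 μL prewarmed 25 mM CaCl2. Vehicle control was deionized water and/or organic vehicle. Clot time was read on a fibrometer. Data fit to a quadratic trend line to get the concentration doubling clotting time. Run in duplicate.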

Assay [4] deals with Chymotrypsinogen A (Bos taurus) (UniProt P00766). The experiment in a line: Inhibition of bovine alpha-chymotrypsin assessed as residual protease activity at 500 uM after 10 mins by spectrophotometry.
In assay [5] the target is T2, Serine protease 1 (Bos taurus) (UniProt P00760).
T2 sequence (whole entry): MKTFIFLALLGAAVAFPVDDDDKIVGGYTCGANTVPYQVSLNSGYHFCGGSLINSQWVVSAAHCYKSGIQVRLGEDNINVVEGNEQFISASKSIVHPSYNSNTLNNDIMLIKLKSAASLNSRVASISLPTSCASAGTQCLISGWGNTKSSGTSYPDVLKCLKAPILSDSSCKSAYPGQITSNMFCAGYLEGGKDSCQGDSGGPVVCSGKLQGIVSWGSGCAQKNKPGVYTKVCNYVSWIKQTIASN
The experiment in a line: Inhibition of bovine trypsin assessed as residual protease activity at 500 uM after 10 mins by spectrophotometry.

Assay [6] has as its target Coagulation factor X (Homo sapiens) (UniProt P00742). The experiment in a line: Inhibition of human factor 10a assessed as residual protease activity at 500 uM after 10 mins by spectrophotometry.
Assay [7] concerns the target Prothrombin (Homo sapiens) (UniProt P00734). The experiment in a line: Inhibition of human thrombin assessed as residual protease activity at 500 uM after 10 mins by spectrophotometry.
Assay [8] deals with HEK293. The experiment in a line: Inhibition of human recombinant factor 11a catalytic domain Lys529Ala/Arg530Ala/Arg532Ala triple mutant transfected in HEK293 cells using S2366 as substrate assessed as residual protease activity at 3 uM after 10 mins by spectrophotometry. A digest of the protocol: (§2)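 Full-length wild-type FXIa, FXIa catalytic domain, and the Lys529Ala/Arg530Ala/Arg532Ala catalytic domain mutant were recombinant proteins from stably transfected HEK-293 cells, activated with FXIIa. Residual activity was measured by S2366 hydrolysis with 3 μM compound, with or without 30 μM Polybrene.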

The target in assay [9] is T1, Coagulation factor XI. The experiment in a line: Inhibition of human recombinant factor 11a catalytic domain transfected in HEK293 cells using S2366 as substrate assessed as residual protease activity at 3 uM after 10 mins by spectrophotometry. The method, boiled down:
as §2

For assay [10], the target named is T1, Coagulation factor XI. The experiment in a line: Inhibition of human wild type full length factor 11a transfected in HEK293 cells using S2366 as substrate assessed as residual protease activity at 3 uM after 10 mins by spectrophotometry. The method, boiled down:
as §2

Assay [11] deals with HEK293. The experiment in a line: Inhibition of human recombinant factor 11a catalytic domain Lys535Ala/Lys539Ala double mutant transfected in HEK293 cells. It counts as cell-based.
For assay [12], the species on record is Homo sapiens. The experiment in a line: Ratio of IC50 for human recombinant factor 11a catalytic domain Lys529Ala/Arg530Ala/Arg532Ala triple mutant to IC50 for human recombinant factor XIa catalytic domain. A digest of the protocol: (§3)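 Recombinant FXI catalytic domain constructs (wild type, Arg530Ala, Lys529Ala/Arg530Ala/Arg532Ala) were expressed stably in HEK-293 cells. […] Inhibition was measured by S2366 hydrolysis in 50 mM Tris-HCl pH 7.4, 150 mM NaCl, 0.1% PEG8000, 0.02% Tween80 at 37 °C. Dose-response data were fit to the logistic equation.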

The species entered for assay [13] is Homo sapiens. The experiment in a line: Ratio of IC50 for human recombinant factor 11a catalytic domain Arg530Ala mutant to IC50 for human recombinant factor XIa catalytic domain. The method, boiled down: as §3
The target in assay [14] is T1, Coagulation factor XI. The experiment in a line: Inhibition of human recombinant factor 11a catalytic domain. A digest of the protocol: as §3

Calls of active or inactive are those of the source. The rule behind the calls is not given here.

Sequence of Coagulation factor X (Homo sapiens) (P00742 41-179 limits assumed): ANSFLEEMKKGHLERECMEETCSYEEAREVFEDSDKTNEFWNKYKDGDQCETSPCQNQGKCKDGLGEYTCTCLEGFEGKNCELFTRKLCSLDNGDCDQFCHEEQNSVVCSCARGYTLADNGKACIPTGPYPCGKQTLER
Sequence of Coagulation factor X (Homo sapiens) (P00742 235-488 limits assumed): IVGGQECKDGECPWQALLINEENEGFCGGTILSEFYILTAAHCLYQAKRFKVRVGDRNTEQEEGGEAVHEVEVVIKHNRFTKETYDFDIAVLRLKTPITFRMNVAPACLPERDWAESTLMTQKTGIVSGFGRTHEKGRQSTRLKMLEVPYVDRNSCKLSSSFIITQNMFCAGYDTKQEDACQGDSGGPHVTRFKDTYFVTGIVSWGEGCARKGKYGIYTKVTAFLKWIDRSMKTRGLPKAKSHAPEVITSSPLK
T1 sequence (P03951 19-387 limits assumed): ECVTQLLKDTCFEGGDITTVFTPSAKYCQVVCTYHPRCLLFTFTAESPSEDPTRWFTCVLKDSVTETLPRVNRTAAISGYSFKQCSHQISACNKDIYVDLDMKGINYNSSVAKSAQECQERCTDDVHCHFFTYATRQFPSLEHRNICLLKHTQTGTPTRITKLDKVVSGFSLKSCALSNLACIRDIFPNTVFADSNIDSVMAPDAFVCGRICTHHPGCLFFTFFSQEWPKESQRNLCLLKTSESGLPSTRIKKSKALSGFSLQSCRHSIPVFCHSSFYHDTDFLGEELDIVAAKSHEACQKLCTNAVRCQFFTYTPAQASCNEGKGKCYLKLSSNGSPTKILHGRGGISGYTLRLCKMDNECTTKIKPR
T1 sequence (P03951 388-625 limits assumed): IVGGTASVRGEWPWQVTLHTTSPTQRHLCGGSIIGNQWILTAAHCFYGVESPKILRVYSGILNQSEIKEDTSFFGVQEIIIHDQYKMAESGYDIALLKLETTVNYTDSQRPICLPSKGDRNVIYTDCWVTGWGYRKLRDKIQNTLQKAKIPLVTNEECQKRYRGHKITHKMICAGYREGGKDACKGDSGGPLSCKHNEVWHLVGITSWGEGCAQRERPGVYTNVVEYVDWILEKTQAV

Regarding `O=c1c2ccccc2nc(-c2ccc(OS(=O)(=O)O)cc2)n1CCCCCn1nncc1Cn1c(-c2ccc(OS(=O)(=O)O)cc2)nc2ccccc2c1=O`, the Efficacy at Coagulation factor XI [1] came out at 94%.

On to `COc1cc(OS(=O)(=O)O)cc2oc(-c3ccc(OS(=O)(=O)O)c(OCc4cn(CCCCn5c(-c6cccc(OS(=O)(=O)O)c6)nc6ccccc6c5=O)nn4)c3)c(OS(=O)(=O)O)c(=O)c12`, for which the half-inhibitory concentration (IC50) at Coagulation factor XI [2] is above 1000 µM.

The compound `O=c1c2ccccc2nc(-c2cc(OS(=O)(=O)O)cc(OS(=O)(=O)O)c2)n1CCCCn1cc(Cn2c(-c3cc(OS(=O)(=O)O)cc(OS(=O)(=O)O)c3)nc3ccccc3c2=O)nn1` yielded a half-inhibitory concentration (IC50) against Coagulation factor XI [2] above 1000 µM.

Take `O=c1c2ccccc2nc(-c2cccc(OS(=O)(=O)O)c2)n1CCCCn1cc(Cn2c(-c3cccc(OS(=O)(=O)O)c3)nc3ccccc3c2=O)nn1`: the IC50 against Coagulation factor XI [2] was found to be 102 µM. For the same compound, the Efficacy at Coagulation factor XI [1] came out at 100%.

On Coagulation factor XI [2], `O=c1c2ccccc2nc(-c2ccc(OS(=O)(=O)O)cc2)n1CCCCn1cc(Cn2c(-c3cccc(OS(=O)(=O)O)c3)nc3ccccc3c2=O)nn1` had an IC50 of 159 µM. Besides, the Efficacy on Coagulation factor XI [1] stood at 88%.

On Coagulation factor XI [2], `O=c1c2ccccc2nc(-c2cccc(OS(=O)(=O)O)c2)n1CCCn1cc(Cn2c(-c3cccc(OS(=O)(=O)O)c3)nc3ccccc3c2=O)nn1` returned an IC50 of 320 µM. Further, the Efficacy on Coagulation factor XI [1] was 91%.

For the compound `CC(=O)Oc1cccc(-c2nc3ccccc3c(=O)n2Cc2cn(CCCCn3c(-c4cccc(OS(=O)(=O)O)c4)nc4ccccc4c3=O)nn2)c1`, the concentration for half-maximal inhibition (IC50) against Coagulation factor XI [2] is above 1000 µM.

In turn, `O=c1c2ccccc2nc(-c2ccc(OS(=O)(=O)O)cc2)n1CCCCCn1cc(Cn2c(-c3ccc(OS(=O)(=O)O)cc3)nc3ccccc3c2=O)nn1` displayed an IC50 against Coagulation factor XI [2] of 59 µM. For the same compound, on Coagulation factor XI [3], the Kd is 37 µM. In the assay on Plasma, the 2aPTT was determined as 1062 µM. Besides, the inhibition entry in assay [4], in assay [5], in assay [6] and in [7] was “inactive” each time. In addition, the Efficacy on Coagulation factor XI [1] came to 89%.

On to `O=c1c2ccccc2nc(-c2cccc(OS(=O)(=O)O)c2)n1CCCCn1cc(Cn2c(-c3cc(OS(=O)(=O)O)cc(OS(=O)(=O)O)c3)nc3ccccc3c2=O)nn1`, for which the concentration for half-maximal inhibition (IC50) against Coagulation factor XI [2] is 213 µM. Besides, on Coagulation factor XI [1], the Efficacy came out at 93%.

On Coagulation factor XI [2], `O=c1c2ccccc2nc(-c2ccc(OS(=O)(=O)O)cc2)n1Cc1cn(CCn2cc(Cn3c(-c4ccc(OS(=O)(=O)O)cc4)nc4ccccc4c3=O)nn2)nn1` displayed an IC50 of 305 µM. In addition, the Efficacy at Coagulation factor XI [1] turned out to be 98%.

In turn, `COc1cc(-c2nc3ccccc3c(=O)n2CCCCn2cc(Cn3c(-c4cccc(OS(=O)(=O)O)c4)nc4ccccc4c3=O)nn2)ccc1OS(=O)(=O)O` returned an IC50 against Coagulation factor XI [2] of 182 µM. Further, at Coagulation factor XI [1], the Efficacy amounted to 88%.

With `O=c1c2ccccc2nc(-c2ccc(OS(=O)(=O)O)cc2)n1CCCCCCn1cc(Cn2c(-c3ccc(OS(=O)(=O)O)cc3)nc3ccccc3c2=O)nn1`, on Coagulation factor XI [2], half-maximal inhibition (IC50) was put at 52 µM. At Coagulation factor XI [3], this compound displayed a Kd of 38 µM. In addition, the Activity in the assay with HEK293 [8] is 4.9%; on Coagulation factor XI [9], 6.3%; on Coagulation factor XI [10], 4.2%. In addition, the inhibition entry in the assay with HEK293 [11] and on Coagulation factor XI [14] was “Active” throughout. Further, the Ratio IC50 came out at 5 in the assay listed under Homo sapiens [12] and 2 in the assay listed under Homo sapiens [13]. Moreover, the 2aPTT in the assay with Plasma was found to be 950 µM. Moreover, the inhibition result in assay [4], in [5], in assay [6] and in [7] was “inactive” in each case. Also, at Coagulation factor XI [1], the Efficacy was 97%.

`COc1cc(-c2nc3ccccc3c(=O)n2CCCCn2cc(COc3cc(-c4oc5cc(OS(=O)(=O)O)cc(OC)c5c(=O)c4OS(=O)(=O)O)ccc3OS(=O)(=O)O)nn2)ccc1OS(=O)(=O)O`: the IC50 at Coagulation factor XI [2] is 216 µM. Also, the Efficacy on Coagulation factor XI [1] is 50%.

`CC(=O)Oc1cc(OS(=O)(=O)O)cc(-c2nc3ccccc3c(=O)n2CCCCn2cc(Cn3c(-c4cc(OS(=O)(=O)O)cc(OS(=O)(=O)O)c4)nc4ccccc4c3=O)nn2)c1` returned an IC50 at Coagulation factor XI [2] of 273 µM. The Efficacy at Coagulation factor XI [1] is 91%.

`COc1cc(-c2nc3ccccc3c(=O)n2CCCCn2cc(Cn3c(-c4ccc(OS(=O)(=O)O)c(OC)c4)nc4ccccc4c3=O)nn2)ccc1OS(=O)(=O)O` displayed an IC50 against Coagulation factor XI [2] of 139 µM. Further, on Coagulation factor XI [1], the Efficacy was 95%.

On to `O=c1c2ccccc2nc(-c2ccc(OS(=O)(=O)O)cc2)n1CCCCn1cc(Cn2c(-c3ccc(OS(=O)(=O)O)cc3)nc3ccccc3c2=O)nn1`, for which the IC50 on Coagulation factor XI [2] amounted to 82 µM. The compound also came in with a Kd on Coagulation factor XI [3] of 84 µM. For the same compound, the 2aPTT in the assay with Plasma was determined as 979 µM. The inhibition entry in assay [4], in assay [5], in assay [6] and in [7] was “inactive” in each case. Moreover, the Efficacy on Coagulation factor XI [1] amounted to 91%.

`CC(=O)Oc1cc(OS(=O)(=O)O)cc(-c2nc3ccccc3c(=O)n2CCCCn2cc(Cn3c(-c4cc(O)cc(OS(=O)(=O)O)c4)nc4ccccc4c3=O)nn2)c1` showed an IC50 at Coagulation factor XI [2] of 153 µM. Besides, the Efficacy on Coagulation factor XI [1] amounted to 96%.

On to `COc1cc(OS(=O)(=O)O)cc2oc(-c3ccc(OS(=O)(=O)O)c(OCc4cn(CCCCn5c(-c6cc(OC(C)=O)cc(OS(=O)(=O)O)c6)nc6ccccc6c5=O)nn4)c3)c(OS(=O)(=O)O)c(=O)c12`, for which, on Coagulation factor XI [2], the IC50 was 407 µM. On Coagulation factor XI [1], the Efficacy was found to be 90%.

Compound `O=c1c2ccccc2nc(-c2cccc(OS(=O)(=O)O)c2)n1CCCCn1cc(Cn2c(-c3ccc(OS(=O)(=O)O)cc3)nc3ccccc3c2=O)nn1` displayed an IC50 at Coagulation factor XI [2] of 91 µM. Moreover, the Kd at Coagulation factor XI [3] was 91 µM. Besides, at Coagulation factor XI [1], the Efficacy is 103%.
